Assay outcomes: PubChem, several laboratories
The list is not random: actives were taken first. Their share in the collection is about 2.6%.
procasp7 counter = counter-screen: procaspase-7 (human) activation; recombinant procaspase-7, Ac-DEVD-pNA absorbance 405 nm; D23A/D198A/D206A triple mutant, cannot self-cleave; scale: DMSO 0, 5 µM enzyme 100; activation, % at 8.5 µM; hit rate 0.093% among 330,000;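 active means percent activation above the screen-wide mean plus 3 SD, cut at about 25% in these data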
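Replicates: singlicate. Assay system: Procaspase-7 triple mutant (PC-7 D3A). Signal: 405 nm absorbance of p-nitroaniline. Times: 1 h preincubation, 2 h reaction. Buffer or medium: Zinc-free HEPES pH 7.4 with 300 mM NaCl, 0.01% Triton X-100. Also added: DEVD-pNA substrate. Benchmarks: DMSO wells as 0%, DMSO with 5 µM added PC-7 as 100%.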
proCasp3 act = activates human procaspase-3; P42574; recombinant procaspase-3 D3A, Ac-DEVD-pNA absorbance 405 nm; activation, % at 8.5 µM; hit rate 0.11% among 330,000; AID 463141;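 active means activation above the mean of all tested compounds plus 3 SD, cut at about 21% in these data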;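 further: 0% = DMSO alone and 100% = DMSO wells spiked with extra 5 µM PC-3 D3A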
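Technique: 405 nm absorbance of p-nitroaniline, reads at 0 and 120 min; Test system: Procaspase-3 D3A mutant; Incubation: 1 h enzyme-compound preincubation, then 2 h substrate reaction, 25 °C; Repeats: singlicate, each compound tested once; Benchmarks: low control DMSO wells, high control DMSO plus 5 µM PC-3 D3A.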
PolyA inh = inhibitors of polyadenylation in S. cerevisiae | S. cerevisiae SKY197-pL101 polyadenylation reporter, beta-gal luminescence; efflux-impaired pdr1/pdr3 knockout yeast; score 100 = 6 SD above DMSO | AID 1875 | hit rate 0.02% among 300,000 | activity score, % at 12 µM;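 active means lowest replicate activity score at least 50, where 100 means six control SD above control mean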;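 further: yeast exposed to compound for 9 h at 30 °C; higher score means more reporter readthrough which indicates perturbed polyadenylation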
AHR act = human AHR activation | P35869 | AHR-responsive luciferase reporter cells, luminescence | activation, % at 5 µM | hit rate 2.5% among 320,000 | AID 2796; in the data active means activation above about 47%;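 further: 0% = vehicle wells and 100% = reference agonist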
Target sequence (P35869 whole entry, looked up): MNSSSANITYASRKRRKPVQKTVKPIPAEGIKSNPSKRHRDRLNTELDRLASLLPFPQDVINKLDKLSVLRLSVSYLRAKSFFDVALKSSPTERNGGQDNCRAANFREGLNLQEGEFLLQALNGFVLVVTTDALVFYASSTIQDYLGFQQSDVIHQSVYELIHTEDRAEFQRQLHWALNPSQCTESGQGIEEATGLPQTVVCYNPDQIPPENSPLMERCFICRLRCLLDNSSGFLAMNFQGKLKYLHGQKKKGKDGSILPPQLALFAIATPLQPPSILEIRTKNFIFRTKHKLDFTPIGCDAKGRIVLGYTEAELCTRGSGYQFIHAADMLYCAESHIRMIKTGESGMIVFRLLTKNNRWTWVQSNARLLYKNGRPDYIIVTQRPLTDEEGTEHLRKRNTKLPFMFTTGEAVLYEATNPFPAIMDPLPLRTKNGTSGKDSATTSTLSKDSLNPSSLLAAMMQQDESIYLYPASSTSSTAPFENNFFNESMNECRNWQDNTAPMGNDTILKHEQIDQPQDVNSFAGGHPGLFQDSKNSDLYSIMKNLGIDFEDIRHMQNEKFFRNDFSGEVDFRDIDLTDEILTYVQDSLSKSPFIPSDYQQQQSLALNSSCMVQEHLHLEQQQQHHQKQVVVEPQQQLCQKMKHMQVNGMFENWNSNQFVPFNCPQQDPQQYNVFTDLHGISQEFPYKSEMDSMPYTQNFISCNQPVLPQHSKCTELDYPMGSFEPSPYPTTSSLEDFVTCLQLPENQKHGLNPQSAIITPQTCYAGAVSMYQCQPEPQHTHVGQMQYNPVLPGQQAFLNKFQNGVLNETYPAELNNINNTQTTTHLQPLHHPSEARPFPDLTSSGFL
proCasp7 act trip = counter-screen for procaspase-3 activators: activators of human procaspase-7; activation, % at 8.5 µM; AID 488941; 210 tested, under 10 active; recombinant procaspase-7, Ac-DEVD-pNA absorbance; asp23/198/206-to-Ala mutant, cannot self-cleave; shares compounds with proCasp3 act;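 active means mean activation above a set limit taken from an earlier procaspase-7 screen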;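 further: 0% = DMSO wells and 100% = DMSO plus 5 µM procaspase-7 enzyme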
proCasp3 confirm = confirmation of human procaspase-3 activators | recombinant PC-3 D3A, Ac-DEVD-pNA absorbance 405 nm; 100% is higher-enzyme control | shares compounds with proCasp3 act | activation, % at 8.5 µM | hit rate 10% among 210 | AID 488954;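 active means mean activation above a set limit carried over from the earlier primary screen, cut at about 22% in these data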
* = called active by the depositor; . = not tested or not shown.

SMILES | procasp7 counter | proCasp3 act | PolyA inh | AHR act | proCasp7 act trip | proCasp3 confirm
CCC(C)NC(=O)CNC(=O)c1nn(-c2ccc(OC)c(Cl)c2)c(=O)c2ccccc12 (stereo not given) | 3 | 22* | -7 | 8 | 3 | 3
COCCn1c(=NC(=O)c2cc(-c3cccs3)nc3ccccc23)sc2cc(S(N)(=O)=O)ccc21 | 9 | 44* | 16 | 8 | 0 | -3
O=C1C2C(c3ccccc3)=NN(c3ccccc3)C2C(=O)N1c1ccccc1 (stereo not given) | 25 | 23* | -37 | 1 | 36* | 47*
Cc1c(C=NNC(=O)c2ccc(Br)cc2)c2ccccn2c1C(=O)c1ccncc1 | 1 | 14 | . | 3 | . | .
C=CCN(c1ccccc1)S(=O)(=O)c1cccc(C(=O)Oc2ccc3c(C)cc(=O)oc3c2)c1 | 21 | 21* | -6 | 1 | -7 | -7
CC(=O)c1ccc(-c2cccs2)s1 | 24 | 29* | 0 | -7 | -20 | -13
CCCCn1c(N)c(N(C)C(=O)c2ccccc2Oc2ccccc2)c(=O)[nH]c1=O | 4 | 2 | . | 1 | . | .
COc1ccc(-c2cc(=O)c3ccccc3[nH]2)cc1 | 1 | 6 | 28 | 38 | . | .
Cc1ccccc1C(=O)N1CCC(C(=O)Nc2nc3ccc(F)cc3s2)CC1 | 3 | 23* | 19 | 10 | 3 | 7
Cc1ccc(S(=O)(=O)Oc2ccc(/C=C(/NC(=O)c3ccccc3)C(=O)NCC(=O)O)cc2)cc1 | -30 | -29 | 3 | -1 | . | .
CCOc1ccc(NS(=O)(=O)c2ccc(C(=O)NCCCN3CCCC3=O)cc2)cc1 | -1 | -4 | 6 | 0 | . | .
CCCCCCc1cc2cc(C(=O)OCC)c(=O)oc2cc1O | 20 | 36* | 10 | 1 | -21 | -13
O=C(Nc1ccccn1)c1ccc(S(=O)(=O)N2CCCCCC2)cc1 | 0 | -1 | -10 | 3 | . | .
CCC(=O)c1ccc(OCC(=O)c2ccc3c(c2)NC(=O)CO3)cc1 | 4 | 23* | -24 | 4 | 4 | 4
Clc1ccc(C2=Nn3c(Cn4nnc5ccccc54)nnc3SC2)cc1 | -23 | -18 | -7 | 5 | . | .
Cn1c(SCc2ccccc2F)nc2ccccc2c1=O | 6 | 22* | 0 | -2 | 1 | 3
CCCCNC(=S)N(C)/N=C/c1c(F)c(F)c(F)c(F)c1F | 2 | 6 | -8 | -1 | . | .
O=C(N/N=C\c1c(O)ccc2ccccc12)c1ccc(O)cc1 | 3 | 21* | 1 | 24 | -14 | -15
NC(=O)Cc1nc(-c2ccc(Br)cc2)cs1 | 7 | 6 | 6 | 3 | . | .
CCc1nnc(NC(=O)CSc2nnc3c(C)cc4c(C)ccc(C)c4n23)s1 | 0 | 22* | 26 | 2 | 3 | 4
CNS(=O)(=O)c1cn(CC(=O)NCc2ccc(F)cc2)cc1S(=O)(=O)NC | -3 | 2 | -8 | -1 | . | .
O=c1c2cccnc2[nH]c(=S)n1Cc1ccccc1 | 11 | -3 | 2 | -1 | . | .
COc1ccc(S(=O)(=O)N2CCOCC2)cc1NC(=O)C1CC1 | 5 | -2 | . | -1 | . | .
CC(=O)Oc1ccc(-c2cc3c(OC(C)=O)cc(OC(C)=O)cc3oc2=O)cc1 | 9 | 52* | 8 | 4 | -21 | -14
O=C1OCCN1C(=O)[C@H]1[C@H](c2ccc(Cl)cc2)C(c2ccc(F)cc2)=NN1c1ccc(Br)cc1 | 16 | 27* | . | . | -23 | -13
SMILES | procasp7 counter | proCasp3 act | PolyA inh | AHR act | proCasp7 act trip | proCasp3 confirm
CN1C2CCC1CC(NS(=O)(=O)c1ccc(C#N)cc1)C2 (stereo not given) | -4 | 2 | -2 | -2 | . | .
Cc1ccc(-c2cn(S(=O)(=O)c3cccc4nsnc34)nc2N)cc1 | -2 | 23* | 2 | 13 | 2 | 1
Cc1cccn2c(=O)c3cc(C(=O)NCCc4ccccc4)sc3nc12 | 5 | 31* | 13 | 3 | -19 | -14
COc1ccc([N+](=O)[O-])c(OC)c1C(=O)NC(=O)Nc1nc(C)nc(C)n1 | 8 | 2 | 3 | -1 | . | .
CCCC(=O)N(Cc1cc(=O)[nH]c2ccccc12)c1ccccc1 | 7 | 74* | -1 | 5 | 3 | 5
COc1ccc(OC)c(/C=C/C(=O)OCC(=O)Nc2cccc(Oc3ccccc3)c2)c1 | 17 | 23* | -4 | 4 | -22 | -14
Cc1ccccc1Oc1ncnc2oc(-c3ccccc3)cc12 | 6 | 6 | 39 | -2 | . | .
COc1ccc2nc(Nc3nc4cc5c(cc4s3)OCO5)sc2c1 | 7 | 69* | -18 | 13 | -20 | -14
O=c1nccc(Nc2ccccc2)[nH]1 | -3 | -3 | 5 | 0 | . | .
CCOCCCNC(=O)c1ccc(N(C)S(=O)(=O)c2ccc(OC)cc2)cc1 | -3 | 22* | . | 6 | 1 | 5
O=C(/C=C1\NC2(CCCC2)Cc2ccccc21)C(=O)N/N=C/c1ccccc1O | 0 | 24* | -10 | 14 | 24 | 32*
COc1ccc2cc(S(=O)(=O)NCCCN3CCOCC3)ccc2c1 | -4 | 22* | 3 | 0 | 2 | 6
COc1ccc(N(CC(=O)NCCSCc2ccccc2C)S(=O)(=O)c2ccccc2)cc1 | 11 | -5 | -7 | -1 | . | .
CCn1c(NCc2cccc(OC)c2OC)nc2ccccc21 | 17 | 22* | -1 | 13 | 4 | 2
Cc1csc(SC(C)C(=O)Nc2ccc3c(c2)OCCO3)n1 (stereo not given) | 6 | 4 | -16 | 6 | . | .
Cc1cccc(/C=N/NC(=O)c2cccc(Cl)c2)n1 | 24 | -7 | 1 | -2 | . | .
Cc1c(O)ccc2c(CN3CCN(C/C=C/c4ccccc4)CC3)cc(=O)oc12 | 23 | 24* | -11 | -2 | -20 | -15
CCC(=O)Nc1nc(C)c(-c2csc(Nc3cccc(O)c3)n2)s1 | 9 | 1 | 10 | 41 | . | .
CCOc1ccc(S(=O)(=O)n2nc(C)c(S(=O)(=O)N3CCOCC3)c2C)cc1 | 1 | -1 | 1 | 2 | . | .
O=C(CC1SCCNC1=O)Nc1cccc(C(F)(F)F)c1 (stereo not given) | 6 | 67* | 1 | -1 | 1 | 4
COc1ccc(O)c(C=NCC(C)N=Cc2cc(OC)ccc2O)c1 (stereo not given) | -3 | 15 | -13 | 1 | . | .
Cc1cc(N/N=C/c2ccc(N(C)C)cc2)c2ccccc2n1 | 24 | 28* | 4 | 49* | -4 | -6
